Assay results as given in ChEMBL document CHEMBL3228012, “Actinomycin D oxazinones as improved antitumor agents” (1979).
≈ marks a conversion by molar mass, not a printed value. Calls of active or inactive are those of the source. The calls are words filed in the database; no cut-off is given here. Starred links: 1 amine or outer side, 2 acyl side, 3 side chain; linkers in the order of their positions; H or OH if unused. Positions of bridges follow the written chain, without caps; N, C: chain ends. Non-standard residues stand in square brackets, D forms with d. Residues, ends and D or L forms follow the SMILES beside them. Chains are numbered I, II in the order given. Actinocin(1to9) = Cc1c2oc3c(C)ccc(C(=O)[*:2])c3nc-2c(C(=O)[*:1])c(N)c1=O; NMeV = CN[C@H](C(=O)O)C(C)C; Sar = CNCC(=O)O

How the values were obtained:
P388 [1] = test: Antitumor activity against mouse P388 cells allografted in mouse BDF1 mouse assessed as increase in survival time of mouse at 300 ug/kg, ip for 4 days relative to untreated control; details: 96 h
P388 [2] = test: Antitumor activity against mouse P388 cells allografted in mouse BDF1 mouse assessed as increase in survival time of mouse at 75 ug/kg, ip for 4 days relative to untreated control; details: 96 h
P388 [3] = test: Antitumor activity against mouse P388 cells allografted in mouse BDF1 mouse assessed as increase in survival time of mouse at 150 ug/kg, ip for 4 days relative to untreated control; details: 96 h
P388 [4] = test: Antitumor activity against mouse P388 cells allografted in mouse BDF1 mouse assessed as survival time of mouse at 150 ug/kg, ip for 4 days (reference value: 11.5 days)
Calf thymus DNA [5] = test: Binding affinity to calf thymus DNA in 0.15 M NaCl-0.01 M phosphate buffer at pH 7.3 at 37 degC incubated for 30 mins; details: Bos taurus
Calf thymus DNA [6] = test: Binding affinity to calf thymus DNA in 0.15 M NaCl-0.01 M sodium phosphate buffer at pH 7.3 at 37 degC incubated for 30 mins; type: nucleic-acid assay; details: Bos taurus
Method in brief: (§1)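 Compounds were mixed with calf thymus DNA, and binding was monitored by difference absorption spectra with and without DNA. Binding to DNA was judged from a bathochromic shift of λmax with hypochromicity.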

CCRF-CEM = test: Antitumor activity against human CCRF-CEM cells assessed as growth inhibition after 48 hrs; type: functional; details: read-out: ID50 (the source's name)
Method in brief: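 Human leukemic lymphoblasts were grown in continuous spinner suspension culture. Compounds were exposed for 48 h. ID50 was taken as the concentration in ng/mL giving 50% growth inhibition.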

P388 [7] = test: Antitumor activity against mouse P388 cells allografted in mouse BDF1 mouse assessed as increase in survival >50 days at 75 ug/kg, ip for 4 days
P388 [8] = test: Antitumor activity against mouse P388 cells allografted in mouse BDF1 mouse assessed as complete suppression of tumor on day 307 at 150 ug/kg, ip for 4 days
P388 [9] = test: Antitumor activity against mouse P388 cells allografted in mouse BDF1 mouse assessed as survival time of mouse at 75 ug/kg, ip for 4 days (reference value: 11.5 days)
P388 [10] = test: Antitumor activity against mouse P388 cells allografted in mouse BDF1 mouse assessed as increase in survival >50 days at 300 ug/kg, ip for 4 days
P388 [11] = test: Antitumor activity against mouse P388 cells allografted in mouse BDF1 mouse assessed as survival time of mouse at 300 ug/kg, ip for 4 days (reference value: 11.5 days)
Calf thymus DNA [12] = test: Binding affinity to calf thymus DNA in 0.15 M NaCl-0.01 M sodium phosphate buffer at pH 7.3 at 37 degC incubated for 5 mins; type: nucleic-acid assay; details: Bos taurus
Method in brief: as §1

Calf thymus DNA [13] = test: Binding affinity to calf thymus DNA in 0.01 M phosphate buffer at pH 7 at 20 degC incubated for 5 mins; type: nucleic-acid assay; details: Bos taurus
Method in brief: as §1

P388 [14] = test: Antitumor activity against mouse P388 cells allografted in mouse BDF1 mouse assessed as increase in survival >50 days at 150 ug/kg, ip for 4 days
P388 [15] = test: Antitumor activity against mouse P388 cells allografted in mouse BDF1 mouse assessed as increase in survival >50 days at 50 ug/kg, ip for 4 days
P388 [16] = test: Antitumor activity against mouse P388 cells allografted in mouse BDF1 mouse assessed as survival time of mouse at 50 ug/kg, ip for 4 days (reference value: 11.5 days)
P388 [17] = test: Antitumor activity against mouse P388 cells allografted in mouse BDF1 mouse assessed as increase in survival time of mouse at 50 ug/kg, ip for 4 days relative to untreated control; details: 96 h

Structure (SMILES): CCc1nc2c(C(=O)N[C@@H]3C(=O)N[C@H](C(C)C)C(=O)N4CCC[C@H]4C(=O)N(C)CC(=O)N(C)[C@@H](C(C)C)C(=O)O[C@@H]3C)c3c(c(C)c2oc1=O)Oc1c(C)ccc(C(=O)N[C@@H]2C(=O)N[C@H](C(C)C)C(=O)N4CCC[C@H]4C(=O)N(C)CC(=O)N(C)[C@@H](C(C)C)C(=O)O[C@@H]2C)c1N3
- survival at 0.3 mg/kg (P388 [1]): 126%
- survival at 0.075 mg/kg (P388 [2]): 152%
- Percent increase in survival time vs untreated control at 0.15 mg/kg (P388 [3]): 204%
- MST (P388 [4]): 35 days
- Activity (Calf thymus DNA [5]): Active
- Activity (Calf thymus DNA [6]): Active
- IC50 (CCRF-CEM): 0.012 µg/mL (≈ 9.07 nM)
- Activity (P388 [7]): inactive
- Activity (P388 [8]): Active
- MST (P388 [9]): 29 days
- Activity (P388 [10]): inactive
- MST (P388 [11]): 26 days
- Activity (Calf thymus DNA [12]): inactive
- Activity (Calf thymus DNA [13]): inactive

Structure (SMILES): Cc1ccc(C(=O)N[C@@H]2C(=O)N[C@H](C(C)C)C(=O)N3CCC[C@H]3C(=O)N(C)CC(=O)N(C)[C@@H](C(C)C)C(=O)O[C@@H]2C)c2c1Oc1c(c(C(=O)N[C@@H]3C(=O)N[C@H](C(C)C)C(=O)N4CCC[C@H]4C(=O)N(C)CC(=O)N(C)[C@@H](C(C)C)C(=O)O[C@@H]3C)c3nc(CCC(=O)O)c(=O)oc3c1C)N2
- survival at 0.3 mg/kg (P388 [1]): 159%
- Activity (Calf thymus DNA [5]): Active
- Activity (Calf thymus DNA [6]): Active
- IC50 (CCRF-CEM): 0.028 µg/mL (≈ 20.5 nM)
- Activity (P388 [10]): inactive
- Activity (Calf thymus DNA [12]): inactive
- Activity (Calf thymus DNA [13]): inactive

Structure (SMILES): Cc1ccc(C(=O)N[C@@H]2C(=O)N[C@H](C(C)C)C(=O)N3CCC[C@H]3C(=O)N(C)CC(=O)N(C)[C@@H](C(C)C)C(=O)O[C@@H]2C)c2c1Oc1c(c(C(=O)N[C@@H]3C(=O)N[C@H](C(C)C)C(=O)N4CCC[C@H]4C(=O)N(C)CC(=O)N(C)[C@@H](C(C)C)C(=O)O[C@@H]3C)c3nc(C)c(=O)oc3c1C)N2
- Activity (P388 [14]): inactive
- Percent increase in survival time vs untreated control at 0.15 mg/kg (P388 [3]): 155%
- Activity (Calf thymus DNA [5]): Active
- Activity (Calf thymus DNA [6]): Active
- IC50 (CCRF-CEM): 0.012 µg/mL (≈ 9.16 nM)
- Activity (Calf thymus DNA [12]): inactive
- Activity (Calf thymus DNA [13]): inactive

Structure (SMILES): Cc1c2oc3c(C)ccc(C(=O)N[C@@H]4C(=O)N[C@H](C(C)C)C(=O)N5CCC[C@H]5C(=O)N(C)CC(=O)N(C)[C@@H](C(C)C)C(=O)O[C@@H]4C)c3nc-2c(C(=O)N[C@@H]2C(=O)N[C@H](C(C)C)C(=O)N3CCC[C@H]3C(=O)N(C)CC(=O)N(C)[C@@H](C(C)C)C(=O)O[C@@H]2C)c(N)c1=O [DACTINOMYCIN] (I: T[dV]P[Sar][NMeV] / II: T[dV]P[Sar][NMeV]; ester I:1-I:C, II:1-II:C; linker I:N-II:N via Actinocin(1to9))
- Activity (P388 [14]): inactive
- survival at 0.075 mg/kg (P388 [2]): 149%
- Activity (P388 [15]): inactive
- survival at 0.15 mg/kg (P388 [3]): -31%
- MST (P388 [4]): 8 days
- MST (P388 [16]): 28 days
- IC50 (CCRF-CEM): 0.01 µg/mL (≈ 7.97 nM)
- Activity (P388 [7]): inactive
- MST (P388 [9]): 30 days
- survival at 0.05 mg/kg (P388 [17]): 141%

Structure (SMILES): Cc1ccc(C(=O)N[C@@H]2C(=O)N[C@H](C(C)C)C(=O)N3CCC[C@H]3C(=O)N(C)CC(=O)N(C)[C@@H](C(C)C)C(=O)O[C@@H]2C)c2c1Oc1c(c(C(=O)N[C@@H]3C(=O)N[C@H](C(C)C)C(=O)N4CCC[C@H]4C(=O)N(C)CC(=O)N(C)[C@@H](C(C)C)C(=O)O[C@@H]3C)c3nc(CC(=O)O)c(=O)oc3c1C)N2
- Activity (P388 [14]): inactive
- Percent increase in survival time vs untreated control at 0.15 mg/kg (P388 [3]): 140%
- Activity (Calf thymus DNA [5]): Active
- Activity (Calf thymus DNA [6]): Active
- IC50 (CCRF-CEM): 0.012 µg/mL (≈ 8.87 nM)
- Activity (Calf thymus DNA [12]): inactive
- Activity (Calf thymus DNA [13]): inactive

Structure (SMILES): Cc1ccc(C(=O)N[C@@H]2C(=O)N[C@H](C(C)C)C(=O)N3CCC[C@H]3C(=O)N(C)CC(=O)N(C)[C@@H](C(C)C)C(=O)O[C@@H]2C)c2c1Oc1c(c(C(=O)N[C@@H]3C(=O)N[C@H](C(C)C)C(=O)N4CCC[C@H]4C(=O)N(C)CC(=O)N(C)[C@@H](C(C)C)C(=O)O[C@@H]3C)c3ncc(=O)oc3c1C)N2
- Activity (P388 [14]): inactive
- Percent increase in survival time vs untreated control at 0.15 mg/kg (P388 [3]): 169%
- Activity (Calf thymus DNA [5]): Active
- Activity (Calf thymus DNA [6]): Active
- IC50 (CCRF-CEM): 0.024 µg/mL (≈ 18.5 nM)
- Activity (Calf thymus DNA [12]): inactive
- Activity (Calf thymus DNA [13]): inactive
